Screening data as filed in PubChem.
Fibroblast inh: antiproliferative effect on LL 47 fibroblasts – human, LL 47 cells, CellTiter-Glo luminescence, primary screen; LL 47 human lung fibroblast viability, ATP luminescence; active compounds read low; viability, % at 10 µM; 1.1% of 85,000 active;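 active = viability at or below 50% in the single dose screen; inactive = viability above 50%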;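 note: compound exposure lasted 72 h before the ATP readout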
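Material: human lung fibroblast line LL 47, low passage; Evaluation: viability percentage against median untreated-cell control; Buffer or medium: 15% FBS in IMEM; Incubation: 72 h compound exposure at 37 °C after overnight plating; Dosing: 0.1% DMSO in all compound wells; Measured by: CellTiter-Glo luminescence.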
Jurkat tox 60K: cytotoxicity toward Jurkat T cells, primary screen, cytotoxicity control, cell-based, Jurkat E6.1, 60K MLSMR library. inhibition, % at 4 µM. Jurkat E6.1 viability, ATP luminescence, 48 h. AID 463, 2006. 1.2% of 56,000 active;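 active = inhibition above the mean inhibition of all tested compounds plus 3 SD, cut at about 28% in these data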
HUVEC inhibit: inhibitors of HUVEC proliferation, primary screen, cell-based, 384-well; CellTiter-Glo luminescence, 72 h; active compounds read low; viability, % at 10 µM (by protocol); 1.1% of 86,000 active;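 active = viability at or below 30%; inactive = viability above 30%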
PTK2B oligo ant: antagonists of Pyk2 self-association, primary screen, Q293 cells, FERM NanoBiT luminescence, HTS | z-score (the deposit names both 25 µM and 10 µM) | active compounds read low | 0.83% of 99,000 active;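 active = Z-score of -3 or lower, scaled per plate to the spread of control and sample wells; inactive = z-score above -3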;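 note: negative z-score means lost luminescence so less FERM oligomerization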
Target sequence (Q14289 whole entry, looked up): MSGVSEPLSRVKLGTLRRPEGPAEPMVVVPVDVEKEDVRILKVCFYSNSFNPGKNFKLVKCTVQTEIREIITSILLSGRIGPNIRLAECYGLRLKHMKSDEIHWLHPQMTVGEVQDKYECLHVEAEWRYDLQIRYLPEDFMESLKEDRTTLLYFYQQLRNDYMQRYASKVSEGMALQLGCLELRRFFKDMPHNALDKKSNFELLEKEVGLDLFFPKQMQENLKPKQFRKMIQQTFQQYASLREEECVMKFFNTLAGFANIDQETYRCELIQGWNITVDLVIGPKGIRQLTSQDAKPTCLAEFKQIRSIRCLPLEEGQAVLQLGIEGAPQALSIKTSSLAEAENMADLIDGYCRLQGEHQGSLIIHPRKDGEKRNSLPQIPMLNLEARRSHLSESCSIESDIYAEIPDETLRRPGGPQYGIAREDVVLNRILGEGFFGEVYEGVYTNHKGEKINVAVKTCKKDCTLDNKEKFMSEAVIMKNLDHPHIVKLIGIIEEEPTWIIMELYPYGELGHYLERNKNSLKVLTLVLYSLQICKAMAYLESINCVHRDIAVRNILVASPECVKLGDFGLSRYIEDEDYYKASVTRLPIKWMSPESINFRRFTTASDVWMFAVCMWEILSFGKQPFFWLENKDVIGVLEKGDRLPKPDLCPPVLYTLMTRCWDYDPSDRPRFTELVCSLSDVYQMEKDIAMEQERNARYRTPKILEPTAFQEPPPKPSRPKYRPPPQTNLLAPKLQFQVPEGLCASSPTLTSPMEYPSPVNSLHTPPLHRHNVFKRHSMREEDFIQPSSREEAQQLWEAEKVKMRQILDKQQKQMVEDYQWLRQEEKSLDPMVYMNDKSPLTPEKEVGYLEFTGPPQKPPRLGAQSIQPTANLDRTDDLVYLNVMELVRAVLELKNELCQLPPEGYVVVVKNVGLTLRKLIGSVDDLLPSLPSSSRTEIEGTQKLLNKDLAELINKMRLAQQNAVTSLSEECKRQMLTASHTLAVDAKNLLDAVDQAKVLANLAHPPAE
H69AR inhibit: proliferation blockers of H69AR lung cancer cells, primary screen, cell-based, human, 86K library. AID 598, 2007. 6% of 85,000 active. H69AR lung tumor viability, ATP luminescence, 72 h; active compounds read low. viability, % at 10 µM;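 active = viability at or below 40%; inactive = viability above 40%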;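 note: multidrug resistant small cell line overexpressing MRP-1 efflux transporter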
MT1-MMP txn act: MT1-MMP promoter reporter activation – cell-based, luciferase luminescence, primary screen. HT1080 MT1-MMP promoter luciferase reporter, overnight; active compounds read high. activation factor at 10 µM. 0.16% of 86,000 active. AID 750, 2007;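 active = activation factor of at least 2 for MT1-MMP transcription at 10 µM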
Hits are given with their value. Only some compounds are listed: those with a hit (about 5.9% of all), similar ones and a draw of the others.

`O=C(CNC(=O)Cc1ccccc1)NCC(=O)OCC(=O)c1cccc2ccccc12` gave PTK2B oligo ant inactive.
For Cc1cccc(NC(=O)Cc2noc3ccccc23)c1 the results were Fibroblast inh inactive, HUVEC inhibit inactive, PTK2B oligo ant inactive, H69AR inhibit inactive and MT1-MMP txn act 2.1.
COC(=O)Cc1c[nH]c2cccc(OCC(O)CN(Cc3ccc([N+](=O)[O-])cc3)C(C)(C)C)c12 (centres undefined) was read as Fibroblast inh inactive, HUVEC inhibit inactive, PTK2B oligo ant inactive, H69AR inhibit 40 and MT1-MMP txn act inactive.
`Cc1nn(CC(=O)Nc2ccc3c(c2)oc2ccccc23)c(=O)c2ccccc12` gave Fibroblast inh inactive, Jurkat tox 60K inactive, HUVEC inhibit inactive, PTK2B oligo ant inactive, H69AR inhibit 3.3 and MT1-MMP txn act inactive.
Screening Cc1ccc(CN(C(=O)Cn2nnc3ccccc32)C(C(=O)NCc2ccco2)c2cccs2)cc1 (centres undefined) returned Fibroblast inh inactive, Jurkat tox 60K inactive, HUVEC inhibit inactive, PTK2B oligo ant inactive, H69AR inhibit inactive and MT1-MMP txn act inactive.
For O=C(NC1CCCCC1)C1CCC(CNS(=O)(=O)c2cccc3nsnc23)CC1 (centres undefined) the results were Fibroblast inh inactive, HUVEC inhibit inactive and H69AR inhibit inactive.
For O=C(NCc1ccco1)C(c1cccs1)N(Cc1ccccc1)C(=O)Cn1nnc2ccccc21 (centres undefined) the results were Fibroblast inh inactive, Jurkat tox 60K inactive, HUVEC inhibit inactive, PTK2B oligo ant -3.28 and MT1-MMP txn act inactive.
Screening Cc1ccc(C)c(NC(=O)CSc2nnc(-c3ccccc3)n2N)c1 returned Fibroblast inh inactive, HUVEC inhibit inactive, PTK2B oligo ant inactive, H69AR inhibit inactive and MT1-MMP txn act inactive.
For CCN1CCN(c2cc(-c3ccccc3)nc3cc(-c4cccc(F)c4)nn23)CC1 the results were Fibroblast inh inactive, HUVEC inhibit 22, PTK2B oligo ant inactive, H69AR inhibit inactive and MT1-MMP txn act inactive.
Cc1ccc(F)c(NC=C2C(=O)OC(C)(C)OC2=O)c1 was read as Fibroblast inh inactive, Jurkat tox 60K inactive, HUVEC inhibit inactive, PTK2B oligo ant inactive, H69AR inhibit inactive and MT1-MMP txn act inactive.
`Cc1ccc(OCCn2c(NC(=O)c3ccco3)nc3ccccc32)cc1` gave Fibroblast inh inactive, Jurkat tox 60K inactive, HUVEC inhibit inactive, PTK2B oligo ant inactive, H69AR inhibit 26 and MT1-MMP txn act inactive.
For CCCCn1c(-c2ccsc2)nc2c1c(=O)[nH]c(=O)n2CCC the results were Fibroblast inh inactive, Jurkat tox 60K inactive, HUVEC inhibit inactive, PTK2B oligo ant inactive, H69AR inhibit inactive and MT1-MMP txn act inactive.
`CCOC(=O)N1CCC(N2C(=O)c3ccccc3C2Nc2cc(C(=O)OC)cc(C(=O)OC)c2)CC1` (centres undefined) gave Fibroblast inh inactive, Jurkat tox 60K inactive, HUVEC inhibit inactive, H69AR inhibit inactive and MT1-MMP txn act inactive.
O=C1S/C(=C/c2ccc(N3CCOCC3)o2)C(=O)N1Cc1ccc(F)cc1 was read as Fibroblast inh inactive, HUVEC inhibit inactive, PTK2B oligo ant inactive, H69AR inhibit 26 and MT1-MMP txn act inactive.
CCOc1cccc(N(C(=O)Cc2cccs2)C(C(=O)NC2CCCCC2)c2cccn2C)c1 (centres undefined) was read as Fibroblast inh inactive, HUVEC inhibit inactive, PTK2B oligo ant inactive, H69AR inhibit inactive and MT1-MMP txn act inactive.
Cc1cc(Nc2nc3ccccc3nc2Cl)n(-c2ccccc2C)n1 was read as Fibroblast inh inactive, HUVEC inhibit inactive, PTK2B oligo ant inactive, H69AR inhibit 17 and MT1-MMP txn act inactive.
`COC(=O)Cc1c[nH]c2cccc(OCC(O)CN(Cc3ccccc3)C(C)C)c12` (centres undefined) gave Fibroblast inh inactive, HUVEC inhibit inactive, PTK2B oligo ant inactive, H69AR inhibit inactive and MT1-MMP txn act inactive.
For COc1ccccc1-n1c(SCC(=O)Nc2ccc(F)cc2)nc2c(c1=O)SCC2 the results were Fibroblast inh inactive, Jurkat tox 60K inactive, HUVEC inhibit inactive, H69AR inhibit 20 and MT1-MMP txn act inactive.
`O=C(/C=C/c1ccc(Cl)c(Cl)c1)n1cccn1` gave Fibroblast inh inactive, HUVEC inhibit inactive, PTK2B oligo ant inactive, H69AR inhibit 10 and MT1-MMP txn act inactive.
Screening CCOC(=O)C1=C(N)Oc2cc(C)[nH]c(=O)c2C1c1ccncc1 (centres undefined) returned Fibroblast inh inactive, Jurkat tox 60K inactive, HUVEC inhibit inactive, PTK2B oligo ant inactive, H69AR inhibit inactive and MT1-MMP txn act inactive.
CN(c1ncc(C(F)(F)F)cc1Cl)n1cc(C(N)=O)c2ccccc2c1=O was read as Fibroblast inh inactive, HUVEC inhibit inactive, PTK2B oligo ant inactive, H69AR inhibit inactive and MT1-MMP txn act inactive.
Screening CC(C)(C)CC(C)(C)NC(=O)CSCC(=O)Nc1ccc2ccccc2c1 returned Fibroblast inh inactive, HUVEC inhibit inactive, PTK2B oligo ant inactive, H69AR inhibit inactive and MT1-MMP txn act inactive.
`O=C(Oc1ccc2[nH]cc(CCN3C(=O)c4ccccc4C3=O)c2c1)c1ccco1` gave Fibroblast inh inactive, Jurkat tox 60K inactive, HUVEC inhibit inactive, PTK2B oligo ant inactive, H69AR inhibit inactive and MT1-MMP txn act inactive.
For CC1(C)N=C(N)NC(Nc2ccccc2)=N1 the results were Fibroblast inh inactive, HUVEC inhibit inactive, PTK2B oligo ant inactive, H69AR inhibit inactive and MT1-MMP txn act inactive.
`CCOc1ccc2nc(Cl)c(/C=C/C(=O)c3ccco3)cc2c1` gave Fibroblast inh inactive, HUVEC inhibit inactive, PTK2B oligo ant inactive, H69AR inhibit 8.9 and MT1-MMP txn act inactive.
For Cc1ccc(C=Nc2ccccc2C(N)=O)cc1 the results were Fibroblast inh inactive, HUVEC inhibit inactive, PTK2B oligo ant inactive and H69AR inhibit 22.
For COc1ccc(C(=O)N2CCN(c3cccc(Cl)c3)CC2)c(OC)c1 the results were Fibroblast inh inactive, Jurkat tox 60K 56, HUVEC inhibit inactive, PTK2B oligo ant inactive, H69AR inhibit 15 and MT1-MMP txn act inactive.
Screening C=CCn1cnc2c(c1=O)c1nc3ccccc3nc1n2/N=C/c1cccc(OC)c1 returned Fibroblast inh inactive, Jurkat tox 60K inactive, HUVEC inhibit inactive, PTK2B oligo ant inactive, H69AR inhibit 22 and MT1-MMP txn act inactive.
COc1ccc(-c2nn(C)c(=O)c3ccccc23)cc1NC(=O)Cn1nc(C)c2ccccc2c1=O was read as Fibroblast inh inactive, Jurkat tox 60K inactive, HUVEC inhibit inactive, PTK2B oligo ant inactive, H69AR inhibit 3.3 and MT1-MMP txn act inactive.
For COCCCNC(=O)c1ccc(Cn2c(=O)c3ccccc3n(Cc3ccccc3C#N)c2=O)cc1 the results were Fibroblast inh inactive, HUVEC inhibit inactive, PTK2B oligo ant inactive, H69AR inhibit 18 and MT1-MMP txn act inactive.
CCc1nnc(NC(=O)CSc2nnc(-c3ccccc3NC(=O)c3ccccc3)o2)s1 was read as Fibroblast inh inactive, Jurkat tox 60K inactive, HUVEC inhibit inactive, PTK2B oligo ant inactive, H69AR inhibit 30.1 and MT1-MMP txn act inactive.
Cn1c2ccccc2c2c(C(=O)N3CCN(c4ccccc4)CC3)cn(C3CCCC3)c(=O)c21 was read as Fibroblast inh inactive, HUVEC inhibit inactive, PTK2B oligo ant inactive and H69AR inhibit inactive.
